Key:
BMP2K = BMP2K (Homo sapiens, UniProt Q9NSY1); assay: MIB dose-dependent kinase inhibition assay; format: binding; conditions: read-out: IC50 in the MIB assay, H23 cell lysate, overnight 4°C
CSNK2A1 = assay: MIB washout assay; format: binding, Human; conditions: H23 cells, 1 μM 4h, MIB pulldown ratio SM1-71/SM1-71-R
INSR = assay: MIB washout assay; format: binding, Human; conditions: H23 cells, 1 μM 4h, MIB pulldown ratio SM1-71/SM1-71-R
YES1 = YES1 (Homo sapiens, UniProt P07947); assay: MIB dose-dependent kinase inhibition assay; format: binding; conditions: read-out: IC50 in the MIB assay, H23 cell lysate, overnight 4°C
YES1, sequence (P07947 whole entry): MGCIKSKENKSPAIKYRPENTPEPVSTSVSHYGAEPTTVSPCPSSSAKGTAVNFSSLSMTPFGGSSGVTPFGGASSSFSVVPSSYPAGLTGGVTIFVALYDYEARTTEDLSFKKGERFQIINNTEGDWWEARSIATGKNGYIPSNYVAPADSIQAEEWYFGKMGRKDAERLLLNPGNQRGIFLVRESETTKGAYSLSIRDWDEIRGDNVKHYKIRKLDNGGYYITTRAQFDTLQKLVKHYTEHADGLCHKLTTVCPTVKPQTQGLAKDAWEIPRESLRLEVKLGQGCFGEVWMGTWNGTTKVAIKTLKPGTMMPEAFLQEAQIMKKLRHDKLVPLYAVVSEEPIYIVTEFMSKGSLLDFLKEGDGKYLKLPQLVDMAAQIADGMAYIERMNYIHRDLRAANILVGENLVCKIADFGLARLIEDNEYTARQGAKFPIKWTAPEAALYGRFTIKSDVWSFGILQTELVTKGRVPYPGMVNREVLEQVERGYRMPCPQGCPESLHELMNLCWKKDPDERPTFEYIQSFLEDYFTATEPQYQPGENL

AAK1 = AAK1 (Homo sapiens, UniProt Q2M2I8); assay: MIB dose-dependent kinase inhibition assay; format: binding; conditions: read-out: IC50 in the MIB assay, H23 cell lysate, overnight 4°C
AAK1, sequence (Q2M2I8 whole entry): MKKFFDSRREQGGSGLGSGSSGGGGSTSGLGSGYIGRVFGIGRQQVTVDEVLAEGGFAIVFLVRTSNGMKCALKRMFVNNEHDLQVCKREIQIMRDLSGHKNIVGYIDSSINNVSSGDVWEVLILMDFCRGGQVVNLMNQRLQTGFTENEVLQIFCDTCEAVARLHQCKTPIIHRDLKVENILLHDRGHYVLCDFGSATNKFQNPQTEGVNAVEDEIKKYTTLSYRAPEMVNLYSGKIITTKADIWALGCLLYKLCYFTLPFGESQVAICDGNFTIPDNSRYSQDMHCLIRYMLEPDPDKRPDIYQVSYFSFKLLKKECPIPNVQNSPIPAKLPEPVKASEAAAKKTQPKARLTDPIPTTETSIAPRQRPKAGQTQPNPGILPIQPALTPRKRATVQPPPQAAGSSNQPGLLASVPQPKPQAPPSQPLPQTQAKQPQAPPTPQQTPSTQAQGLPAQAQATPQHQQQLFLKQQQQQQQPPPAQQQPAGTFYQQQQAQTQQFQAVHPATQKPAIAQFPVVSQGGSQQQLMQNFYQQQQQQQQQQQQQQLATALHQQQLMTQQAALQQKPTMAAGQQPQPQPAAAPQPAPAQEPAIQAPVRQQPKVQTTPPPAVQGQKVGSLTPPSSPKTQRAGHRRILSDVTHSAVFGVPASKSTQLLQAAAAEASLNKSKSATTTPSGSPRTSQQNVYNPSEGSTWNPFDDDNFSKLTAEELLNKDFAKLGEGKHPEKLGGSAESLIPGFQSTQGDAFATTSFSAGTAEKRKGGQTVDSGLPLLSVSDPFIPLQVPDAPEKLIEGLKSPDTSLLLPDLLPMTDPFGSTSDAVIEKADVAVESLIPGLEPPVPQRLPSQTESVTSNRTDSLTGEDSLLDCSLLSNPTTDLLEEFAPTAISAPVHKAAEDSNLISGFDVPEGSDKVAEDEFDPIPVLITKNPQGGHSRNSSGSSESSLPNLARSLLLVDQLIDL

CDK9 = assay: MIB washout assay; format: binding, Human; conditions: H23 cells, 1 μM 4h, MIB pulldown ratio SM1-71/SM1-71-R
AURKA = biological target: T1, AURKA (Homo sapiens, UniProt O14965); assay: MIB dose-dependent kinase inhibition assay; format: binding; conditions: read-out: IC50 in the MIB assay, H23 cell lysate, overnight 4°C
T1 sequence (O14965 1-403): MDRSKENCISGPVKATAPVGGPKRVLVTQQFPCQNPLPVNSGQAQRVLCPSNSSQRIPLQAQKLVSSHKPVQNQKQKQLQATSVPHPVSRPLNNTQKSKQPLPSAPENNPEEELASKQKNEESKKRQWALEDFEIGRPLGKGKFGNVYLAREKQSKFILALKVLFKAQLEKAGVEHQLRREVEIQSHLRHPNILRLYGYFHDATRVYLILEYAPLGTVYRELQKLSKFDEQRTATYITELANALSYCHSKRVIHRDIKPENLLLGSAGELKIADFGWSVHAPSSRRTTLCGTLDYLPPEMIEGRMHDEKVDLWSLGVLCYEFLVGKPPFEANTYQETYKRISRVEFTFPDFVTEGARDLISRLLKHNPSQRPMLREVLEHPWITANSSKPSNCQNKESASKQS

TGFBR2 = assay: MIB washout assay; format: binding, Human; conditions: H23 cells, 1 μM 4h, MIB pulldown ratio SM1-71/SM1-71-R
MAP3K11 = assay: MIB washout assay; format: binding, Human; conditions: H23 cells, 1 μM 4h, MIB pulldown ratio SM1-71/SM1-71-R
MAP2K1 = assay: MIB washout assay; format: binding, Human; conditions: H23 cells, 1 μM 4h, MIB pulldown ratio SM1-71/SM1-71-R
LYN = assay: MIB washout assay; format: binding, Human; conditions: H23 cells, 1 μM 4h, MIB pulldown ratio SM1-71/SM1-71-R
AGK = assay: MIB washout assay; format: binding, Human; conditions: H23 cells, 1 μM 4h, MIB pulldown ratio SM1-71/SM1-71-R
SRC = SRC (Homo sapiens, UniProt P12931); assay: MIB dose-dependent kinase inhibition assay; format: binding; conditions: read-out: IC50 in the MIB assay, H23 cell lysate, overnight 4°C
SRC, sequence (P12931 whole entry): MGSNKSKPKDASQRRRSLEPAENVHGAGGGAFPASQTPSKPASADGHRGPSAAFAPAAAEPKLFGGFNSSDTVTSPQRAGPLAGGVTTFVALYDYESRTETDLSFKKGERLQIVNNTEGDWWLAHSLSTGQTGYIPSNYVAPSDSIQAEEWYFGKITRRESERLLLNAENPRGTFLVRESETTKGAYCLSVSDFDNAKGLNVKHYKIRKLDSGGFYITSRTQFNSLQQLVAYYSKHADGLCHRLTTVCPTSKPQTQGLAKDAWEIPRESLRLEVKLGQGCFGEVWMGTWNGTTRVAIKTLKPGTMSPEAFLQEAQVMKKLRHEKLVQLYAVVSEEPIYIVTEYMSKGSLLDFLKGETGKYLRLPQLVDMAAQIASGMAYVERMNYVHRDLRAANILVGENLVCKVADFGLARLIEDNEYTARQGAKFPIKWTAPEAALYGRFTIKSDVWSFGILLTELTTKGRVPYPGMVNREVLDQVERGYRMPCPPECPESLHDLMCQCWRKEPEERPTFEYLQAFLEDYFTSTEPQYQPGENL

PTK2 = assay: MIB washout assay; format: binding, Human
MAP2K6 = MAP2K6 (Homo sapiens, UniProt P52564); assay: mass shift assay; format: binding; conditions: incubated 4 and 24h
MAP2K6, sequence (P52564 whole entry, species assumed): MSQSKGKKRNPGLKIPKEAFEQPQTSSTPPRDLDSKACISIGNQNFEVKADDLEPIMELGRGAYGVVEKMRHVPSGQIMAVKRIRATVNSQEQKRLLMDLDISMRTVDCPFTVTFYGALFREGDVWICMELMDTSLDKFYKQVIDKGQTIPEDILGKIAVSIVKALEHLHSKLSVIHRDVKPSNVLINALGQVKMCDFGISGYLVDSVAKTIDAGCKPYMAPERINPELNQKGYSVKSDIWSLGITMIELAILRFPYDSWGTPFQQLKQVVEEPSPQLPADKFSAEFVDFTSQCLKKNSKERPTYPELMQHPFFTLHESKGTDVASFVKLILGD
Method in brief: (§1)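 Kinase protein at 0.12 mM in 10 mM HEPES pH 7.5, 500 mM NaCl, incubated with 0.2 mM test compound at 4°C for 4 h and 24 h. Samples were diluted in 0.1% formic acid and desalted on a C3 pre-column. ESI-TOF was run in positive mode at 120 V, and intact mass was obtained by deconvolution to detect the adduct.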

43 recombinant kinases = assay: thermal stability shift assay; format: binding; conditions: 21 of 43 recombinant kinases; protein 2 μM, inhibitor 10 μM
GAK = biological target: T2, GAK (Homo sapiens, UniProt O14976); assay: mass shift assay; format: binding; conditions: incubated 4 and 24h
T2 sequence (O14976 1-1311): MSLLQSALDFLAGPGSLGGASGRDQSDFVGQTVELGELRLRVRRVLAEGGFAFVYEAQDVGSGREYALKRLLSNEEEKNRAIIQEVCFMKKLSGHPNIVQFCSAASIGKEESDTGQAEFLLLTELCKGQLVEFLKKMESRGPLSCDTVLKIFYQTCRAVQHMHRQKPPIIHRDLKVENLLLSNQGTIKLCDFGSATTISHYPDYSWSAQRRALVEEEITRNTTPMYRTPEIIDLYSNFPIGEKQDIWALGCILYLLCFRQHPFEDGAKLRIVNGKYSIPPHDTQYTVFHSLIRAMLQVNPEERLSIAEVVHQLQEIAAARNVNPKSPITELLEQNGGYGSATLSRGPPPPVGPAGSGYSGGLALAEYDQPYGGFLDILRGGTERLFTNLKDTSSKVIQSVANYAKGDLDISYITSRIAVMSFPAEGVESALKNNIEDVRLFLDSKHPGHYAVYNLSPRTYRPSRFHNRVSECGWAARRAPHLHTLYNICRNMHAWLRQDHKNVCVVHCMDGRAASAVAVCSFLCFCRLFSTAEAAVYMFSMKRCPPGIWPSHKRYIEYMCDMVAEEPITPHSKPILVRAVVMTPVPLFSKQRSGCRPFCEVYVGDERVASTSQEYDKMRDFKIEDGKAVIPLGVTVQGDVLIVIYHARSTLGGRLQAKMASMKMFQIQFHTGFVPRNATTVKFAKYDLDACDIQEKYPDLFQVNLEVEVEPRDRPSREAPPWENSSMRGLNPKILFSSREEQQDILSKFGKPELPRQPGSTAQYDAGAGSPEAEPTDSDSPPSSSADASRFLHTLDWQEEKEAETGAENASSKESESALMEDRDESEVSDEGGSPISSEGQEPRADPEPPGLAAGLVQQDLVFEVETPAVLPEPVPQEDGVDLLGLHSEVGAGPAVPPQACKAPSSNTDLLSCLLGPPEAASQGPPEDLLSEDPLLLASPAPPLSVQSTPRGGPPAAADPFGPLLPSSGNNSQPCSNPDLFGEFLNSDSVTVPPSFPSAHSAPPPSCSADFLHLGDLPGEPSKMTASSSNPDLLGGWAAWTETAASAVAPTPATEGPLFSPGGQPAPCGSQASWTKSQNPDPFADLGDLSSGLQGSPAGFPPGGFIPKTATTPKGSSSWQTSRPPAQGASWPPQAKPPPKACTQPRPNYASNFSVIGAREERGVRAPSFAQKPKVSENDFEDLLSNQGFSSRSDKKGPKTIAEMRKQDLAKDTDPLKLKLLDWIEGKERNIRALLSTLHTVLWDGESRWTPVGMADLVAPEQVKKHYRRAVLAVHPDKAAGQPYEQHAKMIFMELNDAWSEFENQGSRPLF
Method in brief: as §1

PAK4 = assay: MIB washout assay; format: binding, Human; conditions: H23 cells, 1 μM 4h, MIB pulldown ratio SM1-71/SM1-71-R

BMP2K, sequence (Q9NSY1 whole entry): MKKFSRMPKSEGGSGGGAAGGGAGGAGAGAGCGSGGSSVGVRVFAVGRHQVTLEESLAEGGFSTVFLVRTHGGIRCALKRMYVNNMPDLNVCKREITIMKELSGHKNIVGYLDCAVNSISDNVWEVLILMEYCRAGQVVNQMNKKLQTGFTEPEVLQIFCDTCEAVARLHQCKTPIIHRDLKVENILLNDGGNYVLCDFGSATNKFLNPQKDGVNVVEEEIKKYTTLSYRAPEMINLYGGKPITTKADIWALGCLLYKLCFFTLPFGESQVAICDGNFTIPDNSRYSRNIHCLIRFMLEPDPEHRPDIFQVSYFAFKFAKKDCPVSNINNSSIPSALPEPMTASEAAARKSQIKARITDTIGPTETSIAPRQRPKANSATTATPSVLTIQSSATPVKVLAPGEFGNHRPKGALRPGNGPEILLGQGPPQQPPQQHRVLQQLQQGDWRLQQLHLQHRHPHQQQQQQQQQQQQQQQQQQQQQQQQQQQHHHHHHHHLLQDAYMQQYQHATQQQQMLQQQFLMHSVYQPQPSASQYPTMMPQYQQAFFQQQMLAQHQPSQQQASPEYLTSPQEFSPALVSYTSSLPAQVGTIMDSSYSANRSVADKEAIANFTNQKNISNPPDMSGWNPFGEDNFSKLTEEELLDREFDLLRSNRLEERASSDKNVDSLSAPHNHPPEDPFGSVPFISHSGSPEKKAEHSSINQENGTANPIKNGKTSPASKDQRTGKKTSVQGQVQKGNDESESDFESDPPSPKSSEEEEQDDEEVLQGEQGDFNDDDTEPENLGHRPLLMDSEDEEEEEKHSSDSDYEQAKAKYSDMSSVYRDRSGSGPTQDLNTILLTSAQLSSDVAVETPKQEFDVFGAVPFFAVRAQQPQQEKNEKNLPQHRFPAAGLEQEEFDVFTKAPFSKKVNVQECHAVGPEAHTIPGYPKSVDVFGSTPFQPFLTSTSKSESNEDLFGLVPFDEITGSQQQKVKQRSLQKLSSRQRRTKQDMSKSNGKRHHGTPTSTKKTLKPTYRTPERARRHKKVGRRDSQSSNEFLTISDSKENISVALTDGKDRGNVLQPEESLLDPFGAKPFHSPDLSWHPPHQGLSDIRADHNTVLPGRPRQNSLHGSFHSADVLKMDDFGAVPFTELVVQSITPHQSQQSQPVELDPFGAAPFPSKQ

Compound: C=CC(=O)Nc1ccccc1Nc1nc(Nc2ccc(N3CCN(C)CC3)cc2)ncc1Cl [SM1-71]
- IC50 (BMP2K): < 10 nM
- BI-0h (CSNK2A1; 0h post-washout): 0.8
- BI-6h (CSNK2A1; 6h post-washout): 0.64
- BI-0h (INSR; 0h post-washout): 0.52
- BI-6h (INSR; 6h post-washout): 0.76
- IC50 (YES1): < 10 nM
- IC50 (AAK1): < 10 nM
- BI-0h (CDK9; 0h post-washout): 0.46
- BI-6h (CDK9; 6h post-washout): 0.96
- IC50 (AURKA): < 10 nM
- BI-0h (TGFBR2; 0h post-washout): 0.53
- BI-6h (TGFBR2; 6h post-washout): 0.6
- BI-0h (MAP3K11; 0h post-washout): 0.6
- BI-6h (MAP3K11; 6h post-washout): 0.76
- BI-0h (MAP2K1; 0h post-washout): 0.05
- BI-6h (MAP2K1; 6h post-washout): 0.36
- BI-0h (LYN; 0h post-washout): 1.1
- BI-6h (LYN; 6h post-washout): 0.79
- BI-0h (AGK; 0h post-washout): 0.66
- BI-6h (AGK; 6h post-washout): 0.5
- IC50 (SRC): < 10 nM
- BI-0h (PTK2; H23 cells, 1 μM 4h, 0h post-washout, MIB pulldown ratio SM1-71/SM1-71-R): 1.3
- BI-6h (PTK2; H23 cells, 1 μM 4h, 6h post-washout, MIB pulldown ratio SM1-71/SM1-71-R): 1.12
- Binding (PTK2; class from BI 0h and 6h): Strongly Reversible (BI0h,6h greater than 1 suggesting a strong preference for reversible mode of inhibition)
- covalent adduct formation (mass shift) (MAP2K6): formed covalent adducts
- ΔTm shifts (43 recombinant kinases): > 6 °C
- covalent adduct formation (mass shift) (GAK): formed covalent adducts
- BI-0h (PAK4; 0h post-washout): 0.93
- BI-6h (PAK4; 6h post-washout): 0.9

Source: PMC6634314 (Cell chemical biology, 2019)
